In brackets after ≈: the same amount, converted by molar mass.
Key:
[1] = Metabolic stability in CD-1 mouse liver microsomes incubated for 30 mins by LC-MS analysis; assay type: ADME, Microsome; settings: CD-1, mouse, liver microsomes, read-out: Stabilty
Outline: (§1)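 Microsomes from male CD-1 mouse or pooled human, 1 mg/mL protein in 0.05 M phosphate buffer pH 7.4. Compound at final 0.1 μM with DMSO cosolvent. Incubated at 37 °C with 1 mM NADPH, or with buffer in place of NADPH. Sampled at 0 and 30 min and quenched with acetonitrile. LC−MS measurement; substrate remaining at 30 min normalized to time zero.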

[2] = Oral bioavailability in BALB/c mouse at 10 mg/kg measured upto 24 hrs by LC-MS/MS analysis; assay type: ADME, organism-based; settings: in vivo
Outline: (§2)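 Female BALB/c mice, 16−21 g, three per route. Oral dosing at 10 mg/kg as a 5 mg/mL suspension in 0.5% carboxymethyl cellulose. IV dosing at 1 mg/kg as a 1 mg/mL solution in 10% DMSO/50% PEG400/40% water. Blood sampled 15 min to 24 h after oral dosing and 5 min to 24 h after iv. LC/MS/MS quantification in ESI positive mode. Noncompartmental analysis; F = (AUCpo×dose_iv)/(AUCiv×dose_po)×100%.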

Escherichia coli = assay: Antibacterial activity against Escherichia coli 25922 assessed as inhibition of bacterial growth incubated for 18 hrs by broth microdilution method; assay type: functional; settings: ATCC 25922
Outline: (§3)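 Broth microdilution in 96-well plates. Media: cation-adjusted Mueller−Hinton broth for S. aureus, brain heart infusion for VRE, Mueller−Hinton broth for the other strains. Incubated at 37 °C for 18 h, then A600 read. Percent growth inhibition calculated against 1% DMSO vehicle.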

Enterococcus faecalis [3] = assay: Antibacterial activity against Enterococcus faecalis ATCC 29212 assessed as bacterial growth inhibition after 18 hrs by broth microdilution method; assay type: functional; outline: as §3
[4] = Apparent volume of distribution in BALB/c mouse at 1 mg/kg, iv measured upto 24 hrs by LC-MS/MS analysis; assay type: ADME, organism-based; settings: in vivo, read-out: Vz; outline: as §2
Enterococcus faecalis [5] = assay: Antibacterial activity against linezolid resistant Enterococcus faecalis assessed as bacterial growth inhibition after 18 hrs by broth microdilution method; assay type: functional
[6] = Elimination half life in BALB/c mouse at 1 mg/kg, iv measured upto 24 hrs by LC-MS/MS analysis; assay type: ADME, organism-based; settings: in vivo, read-out: beta t1/2 (converted); outline: as §2
Staphylococcus aureus [7] = assay: Antibacterial activity against methicillin resistant Staphylococcus aureus assessed as bacterial growth inhibition after 18 hrs by broth microdilution method; assay type: functional
[8] = AUC (0 to t) in BALB/c mouse at 10 mg/kg, po measured upto 24 hrs by LC-MS/MS analysis; assay type: ADME, organism-based; parameters: route oral, dose 10 mg/kg, time <=24; settings: in vivo; outline: as §2
[9] = MRT (0 to infinity) in BALB/c mouse at 1 mg/kg, iv measured upto 24 hrs by LC-MS/MS analysis; assay type: ADME, organism-based; settings: in vivo; outline: as §2
[10] = Cmax in BALB/c mouse at 10 mg/kg, po measured upto 24 hrs by LC-MS/MS analysis; assay type: ADME, organism-based; parameters: route oral, dose 10 mg/kg, time <=24; settings: in vivo; outline: as §2
Staphylococcus capitis = assay: Antibacterial activity against linezolid resistant Staphylococcus capitis assessed as bacterial growth inhibition after 18 hrs by broth microdilution method; assay type: functional
Vero = assay: Cytotoxicity against african green monkey Vero cells after 48 hrs by MTT assay; assay type: cell-based; settings: Chlorocebus sabaeus
Outline: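 Vero cells grown in RPMI1640 with 10% FBS at 37 °C, 5% CO2. Cells diluted to 4 × 10⁵ cells/mL. Compounds given as three-fold serial dilutions, final 64−0.26 μg/mL, for 48 h at 37 °C. Monolayers washed with warm HBSS, then MTT added for 4 h. Absorbance read at 492 nm.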

[11] = Metabolic stability in pooled human liver microsomes incubated for 30 mins by LC-MS analysis; assay type: ADME, Microsome; settings: read-out: Stabilty; outline: as §1
Staphylococcus aureus [12] = assay: Antibacterial activity against Staphylococcus aureus ATCC 29213 assessed as inhibition of bacterial growth incubated for 18 hrs by broth microdilution method; assay type: functional; outline: as §3
[13] = Metabolic stability in pooled human liver microsomes assessed as substrate remaining in presence of NADPH incubated for 30 mins by LC-MS analysis; assay type: ADME, Microsome; settings: read-out: Stabilty; outline: as §1
[14] = test system: Staphylococcus epidermidis; assay: Antibacterial activity against methicillin resistant Staphylococcus epidermidis assessed as bacterial growth inhibition after 18 hrs by broth microdilution method; assay type: functional
[15] = test system: Mycobacterium tuberculosis; assay: Antitubercular activity against Mycobacterium tuberculosis H37Rv assessed as inhibition of bacterial growth incubated for 7 days by MABA; assay type: functional; settings: Mycobacterium tuberculosis, H37Rv, 168 h, time 7 day; read-out: MIC
Outline: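 Microplate alamar blue assay. H37Rv or clinical isolates were grown to late log phase in 7H9 broth with glycerol, Tween 80 and ADC, then 2 × 10⁵ CFU added to two-fold dilutions. Final range 32–0.5 μg/mL, lowered to 2–0.016 μg/mL for active compounds. 37 °C, 7 days, then alamar blue 16 h. Fluorescence 530/590 nm. MIC is the lowest concentration giving ≥90% reduction; INH and RFP were controls.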

Compound: CC(=O)NC[C@@H]1OC(=O)N2Cc3cc(-c4ccc(C#N)nc4)c(F)cc3O[C@@H]12
- remaining at 0.5 h [1]: 108%
- bioavailability [2]: 128%
- MIC (Escherichia coli): > 64 µg/mL
- MIC (Enterococcus faecalis [3]): 0.5 µg/mL (≈ 1.31 µM)
- Vd [4]: 0.762 L/kg
- MIC (Enterococcus faecalis [5]): 1 µg/mL (≈ 2.62 µM)
- half-life [6]: 4.08 h
- MIC (Staphylococcus aureus [7]): 0.25 µg/mL (≈ 0.654 µM)
- AUC(0-t) at 24 h [8]: 77600 ng·h/mL
- MRT inf [9]: 4.71 h
- Cmax [10]: 10300 ng/mL
- MIC (Staphylococcus capitis): 2 µg/mL (≈ 5.23 µM)
- IC50 (Vero): > 64 µg/mL
- remaining at 0.5 h [11]: 106%
- MIC (Staphylococcus aureus [12]): 0.125 µg/mL (≈ 0.327 µM)
- remaining at 0.5 h [13]: 118%
- MIC [14]: 1 µg/mL (≈ 2.62 µM)
- MIC [15]: 0.4 µg/mL (≈ 1.05 µM)
